ChEMBL document CHEMBL3739379, “Anti-Candida activity and cytotoxicity of a large library of new N-substituted-1,3-thiazolidin-4-one derivatives” (Eur J Med Chem, 2016)
Converted amounts (≈) assume the structure as drawn.

Tests used:
Type in all cases: functional
Enterobacter sp. = assay: Antibacterial activity against Enterobacter sp. after 18 to 22 hrs by broth microdilution method
How it was run: (§1)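 Broth microdilution per NCCLS in Mueller-Hinton II broth; isolates subcultured for purity. Compounds dissolved in DMSO, serial dilutions 256 to 0.5 µg/mL; inoculum 10^5/mL. Controls: organism without compound, medium only. Incubation 18 to 22 h at 35 °C. MIC is the lowest concentration giving complete growth inhibition, read by unaided eye.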

Pichia kudriavzevii = assay: Antifungal activity against Candida krusei clinical isolate after 24 hrs by sabouraud dextrose broth based microdilution method
How it was run: (§2)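 Clinical isolates identified by conventional methods and subcultured for purity. Broth microdilution per NCCLS in Sabouraud dextrose broth; compounds dissolved in DMSO and serially diluted; inoculum 10^3/mL. Controls: fungi without compound, medium only. Incubated 24 h at 37 °C. MIC is the lowest concentration with complete growth inhibition by unaided eye. Values are geometric means over isolates per species.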

[1] = system: Staphylococcus haemolyticus; assay: Antibacterial activity against Staphylococcus haemolyticus after 18 to 22 hrs by broth microdilution method; how it was run: as §1
Candida tropicalis = assay: Antifungal activity against Candida tropicalis clinical isolate after 24 hrs by sabouraud dextrose broth based microdilution method; how it was run: as §2
Proteus mirabilis = assay: Antibacterial activity against Proteus mirabilis after 18 to 22 hrs by broth microdilution method; how it was run: as §1
Nakaseomyces glabratus = assay: Antifungal activity against Candida glabrata clinical isolate after 24 hrs by sabouraud dextrose broth based microdilution method; how it was run: as §2
Staphylococcus aureus = assay: Antibacterial activity against Staphylococcus aureus after 18 to 22 hrs by broth microdilution method; how it was run: as §1
Candida parapsilosis = assay: Antifungal activity against Candida parapsilosis clinical isolate after 24 hrs by sabouraud dextrose broth based microdilution method; conditions: Lodderomyces parapsilosis; how it was run: as §2
Enterococcus faecalis = assay: Antibacterial activity against […] faecalis after 18 to 22 hrs by broth microdilution method; how it was run: as §1
Escherichia coli = assay: Antibacterial activity against Escherichia coli at after 18 to 22 hrs by broth microdilution method; how it was run: as §1
Klebsiella oxytoca = assay: Antibacterial activity against Klebsiella oxytoca after 18 to 22 hrs by broth microdilution method; how it was run: as §1
Candida albicans = assay: Antifungal activity against Candida albicans clinical isolate after 24 hrs by sabouraud dextrose broth based microdilution method; how it was run: as §2
[Candida] sake = Antifungal activity against Candida sake clinical isolate after 24 hrs by sabouraud dextrose broth based microdilution method; conditions: Fermentozyma sake; how it was run: as §2
Staphylococcus warneri = assay: Antibacterial activity against Staphylococcus warneri after 18 to 22 hrs by broth microdilution method; how it was run: as §1

SMILES	MIC (Enterobacter sp.)	MIC (Pichia kudriavzevii)	MIC [1]	MIC (Candida tropicalis)	MIC (Proteus mirabilis)	MIC (Nakaseomyces glabratus)	MIC (Staphylococcus aureus)	MIC (Candida parapsilosis)	MIC (Enterococcus faecalis)	MIC (Escherichia coli)	MIC (Klebsiella oxytoca)	MIC (Candida albicans)	MIC ([Candida] sake)	MIC (Staphylococcus warneri)
C/C(=N\N=C1/SCC(=O)N1Cc1cccc2ccccc12)C1CCCCC1	> 256 µg/mL	2 µg/mL (≈ 5.27 µM)	> 256 µg/mL	256 µg/mL (≈ 675 µM)	> 256 µg/mL	8 µg/mL (≈ 21.1 µM)	> 256 µg/mL	16 µg/mL (≈ 42.2 µM)	> 256 µg/mL	> 256 µg/mL	> 256 µg/mL	8 µg/mL (≈ 21.1 µM)	16 µg/mL (≈ 42.2 µM)	> 256 µg/mL
CCCCCC/C(C)=N/N=C1\SCC(=O)N1Cc1cccc2ccccc12	> 256 µg/mL	8 µg/mL (≈ 21 µM)	> 256 µg/mL	8 µg/mL (≈ 21 µM)	> 256 µg/mL	2 µg/mL (≈ 5.24 µM)	> 256 µg/mL	16 µg/mL (≈ 41.9 µM)	> 256 µg/mL	> 256 µg/mL	> 256 µg/mL	2 µg/mL (≈ 5.24 µM)	16 µg/mL (≈ 41.9 µM)	> 256 µg/mL
C=CCC/C(C)=N/N=C1\SCC(=O)N1Cc1ccc([N+](=O)[O-])cc1	> 256 µg/mL	32 µg/mL (≈ 92.4 µM)	> 256 µg/mL	8 µg/mL (≈ 23.1 µM)	> 256 µg/mL	8 µg/mL (≈ 23.1 µM)	> 256 µg/mL	32 µg/mL (≈ 92.4 µM)	> 256 µg/mL	> 256 µg/mL	> 256 µg/mL	4 µg/mL (≈ 11.5 µM)	8 µg/mL (≈ 23.1 µM)	> 256 µg/mL
O=C1CS/C(=N\N=C2CCCCC2)N1Cc1cccc2ccccc12	> 256 µg/mL	16 µg/mL (≈ 45.5 µM)	> 256 µg/mL	8 µg/mL (≈ 22.8 µM)	> 256 µg/mL	32 µg/mL (≈ 91 µM)	> 256 µg/mL	8 µg/mL (≈ 22.8 µM)	> 256 µg/mL	> 256 µg/mL	> 256 µg/mL	2 µg/mL (≈ 5.69 µM)	32 µg/mL (≈ 91 µM)	> 256 µg/mL
C/C(=N\N=C1/SCC(=O)N1Cc1ccc([N+](=O)[O-])cc1)c1ccccc1	> 256 µg/mL	8 µg/mL (≈ 21.7 µM)	> 256 µg/mL	2 µg/mL (≈ 5.43 µM)	> 256 µg/mL	32 µg/mL (≈ 86.9 µM)	> 256 µg/mL	4 µg/mL (≈ 10.9 µM)	> 256 µg/mL	> 256 µg/mL	> 256 µg/mL	4 µg/mL (≈ 10.9 µM)	2 µg/mL (≈ 5.43 µM)	> 256 µg/mL
O=C1c2ccccc2C(=O)N1CN1C(=O)CS/C1=N\N=C\c1ccc2c(c1)OCO2	> 256 µg/mL	32 µg/mL (≈ 75.8 µM)	> 256 µg/mL	8 µg/mL (≈ 18.9 µM)	> 256 µg/mL	8 µg/mL (≈ 18.9 µM)	> 256 µg/mL	128 µg/mL (≈ 303 µM)	> 256 µg/mL	> 256 µg/mL	> 256 µg/mL	8 µg/mL (≈ 18.9 µM)	128 µg/mL (≈ 303 µM)	> 256 µg/mL
CC1CCC/C1=N\N=C1/SCC(=O)N1CN1C(=O)c2ccccc2C1=O (stereo unspecified)	> 256 µg/mL	2 µg/mL (≈ 5.4 µM)	> 256 µg/mL	4 µg/mL (≈ 10.8 µM)	> 256 µg/mL	32 µg/mL (≈ 86.4 µM)	> 256 µg/mL	8 µg/mL (≈ 21.6 µM)	> 256 µg/mL	> 256 µg/mL	> 256 µg/mL	16 µg/mL (≈ 43.2 µM)	8 µg/mL (≈ 21.6 µM)	> 256 µg/mL
CC1CCC(=N/N=C2\SCC(=O)N2Cc2cccc3ccccc23)CC1 (stereo unspecified)	> 256 µg/mL	8 µg/mL (≈ 21.9 µM)	> 256 µg/mL	128 µg/mL (≈ 350 µM)	> 256 µg/mL	16 µg/mL (≈ 43.8 µM)	> 256 µg/mL	8 µg/mL (≈ 21.9 µM)	> 256 µg/mL	> 256 µg/mL	> 256 µg/mL	2 µg/mL (≈ 5.47 µM)	4 µg/mL (≈ 10.9 µM)	> 256 µg/mL
O=C1c2ccccc2C(=O)N1CN1C(=O)CS/C1=N\N=C\c1ccco1	> 256 µg/mL	4 µg/mL (≈ 10.9 µM)	> 256 µg/mL	8 µg/mL (≈ 21.7 µM)	> 256 µg/mL	8 µg/mL (≈ 21.7 µM)	> 256 µg/mL	2 µg/mL (≈ 5.43 µM)	> 256 µg/mL	> 256 µg/mL	> 256 µg/mL	2 µg/mL (≈ 5.43 µM)	2 µg/mL (≈ 5.43 µM)	> 256 µg/mL
O=C1CS/C(=N\N=C2CCCCC2)N1Cc1ccc([N+](=O)[O-])cc1	> 256 µg/mL	16 µg/mL (≈ 46.2 µM)	> 256 µg/mL	8 µg/mL (≈ 23.1 µM)	> 256 µg/mL	32 µg/mL (≈ 92.4 µM)	> 256 µg/mL	8 µg/mL (≈ 23.1 µM)	> 256 µg/mL	> 256 µg/mL	> 256 µg/mL	8 µg/mL (≈ 23.1 µM)	16 µg/mL (≈ 46.2 µM)	> 256 µg/mL
CC1CCC(=N/N=C2\SCC(=O)N2Cc2ccc([N+](=O)[O-])cc2)CC1 (stereo unspecified)	> 256 µg/mL	8 µg/mL (≈ 22.2 µM)	> 256 µg/mL	32 µg/mL (≈ 88.8 µM)	> 256 µg/mL	16 µg/mL (≈ 44.4 µM)	> 256 µg/mL	8 µg/mL (≈ 22.2 µM)	> 256 µg/mL	> 256 µg/mL	> 256 µg/mL	32 µg/mL (≈ 88.8 µM)	4 µg/mL (≈ 11.1 µM)	> 256 µg/mL
CC1CC/C(=N\N=C2/SCC(=O)N2Cc2cccc3ccccc23)C1 (stereo unspecified)	> 256 µg/mL	256 µg/mL (≈ 728 µM)	> 256 µg/mL	128 µg/mL (≈ 364 µM)	> 256 µg/mL	16 µg/mL (≈ 45.5 µM)	> 256 µg/mL	64 µg/mL (≈ 182 µM)	> 256 µg/mL	> 256 µg/mL	> 256 µg/mL	2 µg/mL (≈ 5.69 µM)	256 µg/mL (≈ 728 µM)	> 256 µg/mL
O=C1c2ccccc2C(=O)N1CN1C(=O)CS/C1=N\N=C1CCCCCCC1	> 256 µg/mL	4 µg/mL (≈ 10 µM)	> 256 µg/mL	8 µg/mL (≈ 20.1 µM)	> 256 µg/mL	32 µg/mL (≈ 80.3 µM)	> 256 µg/mL	4 µg/mL (≈ 10 µM)	> 256 µg/mL	> 256 µg/mL	> 256 µg/mL	4 µg/mL (≈ 10 µM)	4 µg/mL (≈ 10 µM)	> 256 µg/mL
OC(Cn1cncn1)(Cn1cncn1)c1ccc(F)cc1F [FLUCONAZOLE]		2 µg/mL (≈ 6.53 µM)		2 µg/mL (≈ 6.53 µM)		2 µg/mL (≈ 6.53 µM)		2 µg/mL (≈ 6.53 µM)				2 µg/mL (≈ 6.53 µM)	2 µg/mL (≈ 6.53 µM)	
Clc1ccc(COC(Cn2ccnc2)c2ccc(Cl)cc2Cl)c(Cl)c1 (stereo unspecified) [MICONAZOLE]		4 µg/mL (≈ 9.61 µM)		2 µg/mL (≈ 4.81 µM)		4 µg/mL (≈ 9.61 µM)		4 µg/mL (≈ 9.61 µM)				2 µg/mL (≈ 4.81 µM)	2 µg/mL (≈ 4.81 µM)	
C[C@@H]1[C@H](O)[C@@H](C)/C=C/C=C/C=C/C=C/C=C/C=C/C=C/[C@H](O[C@@H]2O[C@H](C)[C@@H](O)[C@H](N)[C@@H]2O)C[C@@H]2O[C@](O)(C[C@@H](O)C[C@@H](O)[C@H](O)CC[C@@H](O)C[C@@H](O)CC(=O)O[C@H]1C)C[C@H](O)[C@H]2C(=O)O [AMPHOTERICIN B]		4 µg/mL (≈ 4.33 µM)		2 µg/mL (≈ 2.16 µM)		4 µg/mL (≈ 4.33 µM)		2 µg/mL (≈ 2.16 µM)				4 µg/mL (≈ 4.33 µM)	2 µg/mL (≈ 2.16 µM)	
CC(=O)N1CCN(c2ccc(OCC3COC(Cn4ccnc4)(c4ccc(Cl)cc4Cl)O3)cc2)CC1 (stereo unspecified) [KETOCONAZOLE]		4 µg/mL (≈ 7.53 µM)		2 µg/mL (≈ 3.76 µM)		2 µg/mL (≈ 3.76 µM)		2 µg/mL (≈ 3.76 µM)				2 µg/mL (≈ 3.76 µM)	4 µg/mL (≈ 7.53 µM)	
Clc1ccc(C(Cn2ccnc2)OCc2ccsc2Cl)c(Cl)c1 (stereo unspecified) [TIOCONAZOLE]		8 µg/mL (≈ 20.6 µM)		8 µg/mL (≈ 20.6 µM)		4 µg/mL (≈ 10.3 µM)		8 µg/mL (≈ 20.6 µM)				8 µg/mL (≈ 20.6 µM)	4 µg/mL (≈ 10.3 µM)	
CC(C)(O/N=C(\C(=O)N[C@@H]1C(=O)N2C(C(=O)[O-])=C(C[n+]3ccccc3)CS[C@H]12)c1csc(N)n1)C(=O)O [CEFTAZIDIME]	8 µg/mL (≈ 14.6 µM)		4 µg/mL (≈ 7.32 µM)		8 µg/mL (≈ 14.6 µM)		2 µg/mL (≈ 3.66 µM)		4 µg/mL (≈ 7.32 µM)	4 µg/mL (≈ 7.32 µM)	8 µg/mL (≈ 14.6 µM)			4 µg/mL (≈ 7.32 µM)
Clc1ccccc1C(c1ccccc1)(c1ccccc1)n1ccnc1 [CLOTRIMAZOLE]		2 µg/mL (≈ 5.8 µM)		2 µg/mL (≈ 5.8 µM)		2 µg/mL (≈ 5.8 µM)		2 µg/mL (≈ 5.8 µM)				2 µg/mL (≈ 5.8 µM)	2 µg/mL (≈ 5.8 µM)	
